Experimental data pooled from the literature.
Effect on: microbial growth

SMILES	organism	method	strain	time	MIC
O=C(Cc1cc(O)c(O)c(O)c1)NCCCCCCCC[P+](c1ccccc1)(c1ccccc1)c1ccccc1.[Br-]	Cryptococcus neoformans	broth dilution	ATCC208821	24 h	> 32 µg/mL
C[C@@H]1[C@H](O)[C@@H](C)/C=C/C=C/C=C/C=C/C=C/C=C/C=C/[C@H](O[C@@H]2O[C@H](C)[C@@H](O)[C@H](N)[C@@H]2O)C[C@@H]2O[C@](O)(C[C@@H](O)C[C@@H](O)[C@H](O)CC[C@@H](O)C[C@@H](O)CC(=O)O[C@H]1C)C[C@H](O)[C@H]2C(=O)O	Cryptococcus neoformans		ATCC90113		0.68 µM
O=C(CCCCCCCCCC[P+](c1ccccc1)(c1ccccc1)c1ccccc1)Nc1cc(O)c(O)c(O)c1.[Br-]	Cryptococcus neoformans	broth dilution	ATCC208821	24 h	4 µg/mL
O=C(O)c1cn(C2CC2)c2cc(N3CCNCC3)c(F)cc2c1=O	Proteus vulgaris		DSM2140		≤ 0.03 µg/mL
O=C(Cc1ccc(O)c(O)c1)NCCCCCCCC[P+](c1ccccc1)(c1ccccc1)c1ccccc1.[Br-]	Cryptococcus neoformans	broth dilution	ATCC208821	24 h	> 32 µg/mL
CCCCCCC/C=C/C(=O)N1C(=O)/C(=C(\O)c2ccc(O)cc2)C(=O)C1CC(C)C (stereo not shown)	Proteus vulgaris		ATCC33420		> 200 µg/mL
CC(C)Oc1c(-n2cc(-c3ccc(NC(=O)C(CC(N)=O)NC(=O)c4ccc(NC(=O)c5ccc(C#N)cc5)cc4)cc3)nn2)ccc(C(=O)Nc2ccc(C(=O)O)cc2)c1O (stereo not shown)	Proteus vulgaris		DSM2140		2 µg/mL
CCCCCCC/C=C/C(=O)N1C(=O)/C(=C(/C)O)C(=O)C1CCCCN (stereo not shown)	Proteus vulgaris		ATCC33420		> 200 µg/mL
CC(C)Oc1c(NC(=O)c2ccc(NC(=O)[C@H](CC(N)=O)NC(=O)c3ccc(NC(=O)c4ccc(C#N)s4)cc3)cc2)ccc(C(=O)Nc2ccc(C(=O)O)cc2)c1O	Proteus vulgaris		DSM2140		0.06 µg/mL
CCCCCCC/C=C/C(=O)N1C(=O)/C(=C(/C)O)C(=O)C1Cc1ccc(O)cc1 (stereo not shown)	Proteus vulgaris		ATCC33420		> 200 µg/mL
CC(C)Oc1c(NC(=O)c2ccc(NC(=O)c3ccc(NC(=O)[C@H](CC(N)=O)NC(=O)c4ccc(NC(=O)c5ccc(C#N)cn5)cc4)cc3)c(OC(C)C)c2O)ccc(C(=O)O)c1O	Proteus vulgaris		DSM2140		1 µg/mL
CN1CCN(CC(O)(Cn2cncn2)c2ccc(F)cc2F)CC1 (stereo not shown)	Nakaseomyces glabratus	broth dilution	ATCC2001	48 h	31.3 µg/mL
CCCCCCCCCCCCCCS(=O)(=O)C[C@@H]1O[C@@H](O[C@@H]2[C@@H](O)[C@H](O[C@@H]3O[C@@H](CN)[C@H](O)[C@@H](O)[C@@H]3N)[C@@H](N)C[C@H]2N)[C@@H](O)[C@H](N)[C@H]1O	Listeria monocytogenes		ATCC19115		2 to 4 µg/mL
CCCCCCC/C=C/C(=O)N1C(=O)/C(=C(/C)O)C(=O)C1CCC(=O)O (stereo not shown)	Proteus vulgaris		ATCC33420		> 200 µg/mL
OC(CN1CCOCC1)(Cn1cncn1)c1ccc(F)cc1F (stereo not shown)	Nakaseomyces glabratus	broth dilution	ATCC2001	48 h	31.3 µg/mL
CCCCCCC/C=C/C(=O)N1C(=O)/C(=C(\O)c2ccccc2)C(=O)C1CC(C)C (stereo not shown)	Proteus vulgaris		ATCC33420		> 200 µg/mL
NC[C@H]1O[C@H](O[C@H]2[C@H](O)[C@@H](O[C@H]3O[C@H](CO)[C@@H](O)[C@H](N)[C@H]3O)[C@H](N)C[C@@H]2N)[C@H](O)[C@@H](O)[C@@H]1O	Listeria monocytogenes		ATCC19115		> 128 µg/mL
C/C(=C\c1ccc(C#N)cc1)C(=O)Nc1ccc(C(=O)N[C@@H](CC(N)=O)C(=O)Nc2ccc(C(=O)Nc3ccc(C(=O)Nc4ccc(C(=O)O)cc4)c(O)c3OC(C)C)cc2)cc1	Proteus vulgaris		DSM2140		≤ 0.03 µg/mL
CNC(=O)c1cc(Oc2ccc(NC(=O)Nc3ccc(Cl)c(C(F)(F)F)c3)cc2)ccn1	Listeria monocytogenes				3 µM
